# Source: ChEMBL document CHEMBL1125100, “New quinolone antibacterial agents. Synthesis and biological activity of 7-(3,3- or 3,4-disubstituted-1-pyrrolidinyl)quinoline-3-carboxylic acids” (1990)
# How the values were obtained:
# Assay type in all cases: functional
# [1] = test system: Escherichia coli; assay: Antibacterial activity was determined against Gram-negative Escherichia coli Vogel bacteria
# Method in brief: (§1)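 MICs, in micrograms per milliliter, were determined by standard microtitration (microdilution) techniques against each listed Gram-negative and Gram-positive strain.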
# [2] = test system: Enterobacter cloacae; assay: Antibacterial activity was determined against Gram-negative Enterobacter cloacae HA2646 bacteria; method in brief: as §1
# [3] = test system: Escherichia coli; assay: Antibacterial activity was determined against Gram-negative Escherichia coli H560 bacteria; method in brief: as §1
# [4] = test system: Escherichia coli; assay: Protective dose against Escherichia coli H560 bacteria; settings: read-out: PD50
# Method in brief: (§2)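 Acute lethal systemic infection model in female Charles River CD-1 mice. The value is the median protective dose (PD50, mg/kg), defined as the dose needed to protect 50% of mice from the lethal infection.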
# [5] = test system: Escherichia coli; assay: Gyrase-drug induced cleavage against Escherichia coli
# Method in brief: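 Compounds were tested for induction of DNA gyrase-mediated cleavage. The value is the minimum drug concentration giving linear DNA at an intensity matching that produced by oxolinic acid at 10 μg/mL.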
# [6] = test system: Klebsiella pneumoniae; assay: Antibacterial activity was determined against Gram-negative Klebsiella pneumoniae MGH-2 bacteria; method in brief: as §1
# [7] = test system: Providencia rettgeri; assay: Antibacterial activity was determined against Gram-negative Providencia rettgeri H1771 bacteria; method in brief: as §1
# [8] = test system: Pseudomonas aeruginosa; assay: Antibacterial activity was determined against Gram-negative Pseudomonas aeruginosa UI-18 bacteria; method in brief: as §1
# [9] = test system: Staphylococcus aureus; assay: Antibacterial activity was determined against Gram-positive Staphylococcus aureus H228 bacteria; settings: in the assay text read “Gram-positive” for “Gram-negative”; method in brief: as §1
# [10] = test system: Staphylococcus aureus; assay: Antibacterial activity was determined against Gram-positive Staphylococcus aureus UC-76 bacteria; settings: in the assay text read “Gram-positive” for “Gram-negative”; method in brief: as §1
# [11] = test system: Streptococcus pneumoniae; assay: Protective dose against Streptococcus pneumonia bacteria; settings: read-out: PD50; method in brief: as §2
# [12] = test system: Streptococcus pneumoniae; assay: Antibacterial activity was determined against Gram-positive Streptococcus pneumoniae SV-1 bacteria; method in brief: as §1
# [13] = test system: Streptococcus pyogenes; assay: Antibacterial activity was determined against Gram-positive Streptococcus pyogenes C203 bacteria; method in brief: as §1
# [14] = test system: Streptococcus pyogenes; assay: Protective dose against Streptococcus pyogenes bacteria; settings: read-out: PD50; method in brief: as §2
# [15] = test system: Enterococcus faecalis; assay: Antibacterial activity was determined against Gram-positive Streptococcus faecalis MGH-2 bacteria; method in brief: as §1
# [16] = test system: Streptococcus pneumoniae; assay: Protective dose against Streptococcus pneumoniae bacteria; settings: read-out: PD50; method in brief: as §2
Structure (SMILES),MIC [1] [µg/mL],MIC [2] [µg/mL],MIC [3] [µg/mL],ED50 [4] [mg/kg],MEC [5] [µg/mL],MIC [6] [µg/mL],MIC [7] [µg/mL],MIC [8] [µg/mL],MIC [9] [µg/mL],MIC [10] [µg/mL],ED50 [11] [mg/kg],MIC [12] [µg/mL],MIC [13] [µg/mL],ED50 [14] [mg/kg],MIC [15] [µg/mL],ED50 [16] [mg/kg]
CC1(CN)CCN(c2c(F)cc3c(=O)c(C(=O)O)cn(C4CC4)c3c2F)C1 (stereo not drawn),0.05,0.025,0.013,2.1,2.62,0.1,0.2,0.4,0.013,0.003,5,0.006,0.025,9,0.013,
NCC1CN(c2c(F)cc3c(=O)c(C(=O)O)cn(C4CC4)c3c2F)CC1c1ccccc1 (stereo not drawn),0.1,0.2,0.013,27,2.62,0.1,0.4,1.6,0.013,0.006,,0.006,0.013,11,0.013,25
NC1CN(c2c(F)cc3c(=O)c(C(=O)O)cn(C4CC4)c3c2F)CC1c1ccccc1 (stereo not drawn),0.1,0.2,0.025,,2.75,0.2,0.4,1.6,0.05,0.025,,0.1,0.1,,0.1,
NCC1CCN(c2c(F)cc3c(=O)c(C(=O)O)cn(C4CC4)c3c2F)C1 (stereo not drawn),0.025,0.05,0.006,6,0.25,0.05,0.1,0.2,0.025,0.003,10,0.006,0.013,4,0.025,
NCC1(c2ccccc2)CCN(c2c(F)cc3c(=O)c(C(=O)O)cn(C4CC4)c3c2F)C1 (stereo not drawn),0.05,0.05,0.013,14,2.62,0.1,0.2,0.8,0.025,0.013,,0.013,0.05,21,0.05,
CN(C)CC1(c2ccccc2)CCN(c2c(F)cc3c(=O)c(C(=O)O)cn(C4CC4)c3c2F)C1 (stereo not drawn),0.05,0.05,0.013,50,2.62,0.1,0.1,0.4,0.05,0.05,,0.006,0.025,,0.05,
NC1(c2ccccc2)CCN(c2c(F)cc3c(=O)c(C(=O)O)cn(C4CC4)c3c2F)C1 (stereo not drawn),0.025,0.006,0.013,12,0.55,0.05,0.05,0.2,0.013,0.006,,0.013,0.05,12,0.05,
CC1(N)CCN(c2c(F)cc3c(=O)c(C(=O)O)cn(C4CC4)c3c2F)C1 (stereo not drawn),0.2,0.2,0.2,,0.8,0.4,0.8,3.1,0.8,0.2,,0.8,0.8,,1.6,
CCNCC1(c2ccccc2)CCN(c2c(F)cc3c(=O)c(C(=O)O)cn(C4CC4)c3c2F)C1 (stereo not drawn),0.4,0.8,0.1,37,2.62,0.8,1.6,3.1,0.1,0.05,,0.025,0.1,,0.2,
NC1CCN(c2c(F)cc3c(=O)c(C(=O)O)cn(C4CC4)c3c2F)C1 (stereo not drawn),0.013,0.025,0.006,1,0.1,0.025,0.05,0.1,0.05,0.025,15,0.05,0.05,7.5,0.05,
